Assay results from different studies.
Each line is one published result; the experiments were not run side by side.
TNK1: Non-receptor tyrosine-protein kinase TNK1 (TNK1, Homo sapiens, UniProt Q13470)
HDAC6: Protein deacetylase HDAC6 (HDAC6, Homo sapiens, UniProt Q9UBN7)

C=CC(=O)N1CCC(COCC(=O)N2CCN(c3nc(-c4cnc(N)nc4C(F)F)nc(N4CCOC[C@@H]4C)n3)CC2)CC1 — remaining binding (Serine/threonine-protein kinase MAK (MAK, Homo sapiens, UniProt P20794); binding, competition with immobilised ligand; 1 µM): 100%
CNc1ncc2c(/C=C/C(=O)N3CCC(OC)CC3)nn(Cc3cccc(C(F)(F)F)c3)c2n1 — remaining activity (Dual specificity protein kinase TTK (TTK, Homo sapiens, UniProt P33981); enzyme activity, inhibitor, radiometric; 1 µM): 105%
Cc1ncsc1-c1ccc(CNC(=O)[C@@H]2C[C@@H](O)CN2C(=O)[C@@H](NC(=O)CCCCCCCCNC(=O)CN2CCN(C(=O)c3ccc(Nc4nc(C5CC5)cn5c(-c6cn[nH]c6)cnc45)c(F)c3)CC2)C(C)(C)C)cc1 — inhibition (TNK1; cell-free assay, competition with immobilised ligand; 1 µM): > 65%
C=CC(=O)N1C[C@@H](n2nc(C#Cc3c(F)cc4c(ncn4C4CC4)c3F)c(C(N)=O)c2NC)C[C@@H]1COC — inhibition (TNK1; enzyme activity, inhibitor, mobility shift; 1 µM): 89.5%
Cc1c(OS(=O)(=O)Oc2ccc(C(C)(C)C)cc2)cccc1C(=O)NO — inhibition (HDAC6; enzyme activity, inhibitor, fluorescence; 10 µM): 30%
Cc1cc([C@@H](C)Nc2ccccc2C(=O)O)c2nc(N3CCC(F)(F)CC3)c(C#N)c(=O)n2c1 — remaining binding (Serine/threonine-protein kinase PAK 2 (PAK2, Homo sapiens, UniProt Q13177); binding, competition with immobilised ligand; 1 µM): 100%
Cc1cc(OS(=O)(=O)Oc2ccc(C(C)(C)C)cc2)cc(C(=O)NO)c1 — inhibition (HDAC6; enzyme activity, inhibitor, fluorescence; 10 µM): 36%
Cc1cc(NC(=O)c2cccc(NC(=O)/C=C/CN(C)C)c2)ccc1Nc1nccc(-c2cccnc2)n1 — remaining binding (TNK1; binding, competition with immobilised ligand; 1 µM): 57%
Cc1c(OS(=O)(=O)Oc2ccc(Oc3ccccc3)cc2)cccc1C(=O)NO — inhibition (HDAC6; enzyme activity, inhibitor, fluorescence; 10 µM): 27%
CCc1nn(C)c2nc(-c3ccc(C(=O)O)cc3)nc(NCc3ccc(F)cc3)c12 — inhibition (3',5'-cyclic-AMP phosphodiesterase 4D (PDE4D, Homo sapiens, UniProt Q08499); enzyme activity, inhibitor, radiometric; 10 µM): 42.1%
Cc1cc(OS(=O)(=O)Oc2cccc(C(C)C)c2)cc(C(=O)NO)c1 — inhibition (HDAC6; enzyme activity, inhibitor, fluorescence; 10 µM): 58%
COc1cc(-c2cncc3c2CN(C)Cc2cc(N4CCNCC4)ccc2-3)cc(OC)c1OC — remaining activity (Death-associated protein kinase 1 (DAPK1, Homo sapiens, UniProt P53355); enzyme activity, inhibitor; 1 µM): 101%
